From ChEMBL document CHEMBL1138245, “Discovery of N1-(6-chloroimidazo[2,1-b][1,3]thiazole-5-sulfonyl)tryptamine as a potent, selective, and orally active 5-HT(6) receptor agonist” (J Med Chem, 2007)
≈ marks a conversion by molar mass, not a printed value.

Columns and labels:
[1] = target: 5-hydroxytryptamine receptor 2B (Homo sapiens, UniProt P41595); experiment: Inhibition of human 5HT2B receptor expressed in CHO cells; type: cell-based
[2] = Half life in rat at 10 mg/kg, po; type: ADME, organism-based; design: dose 10 mg/kg, route oral; details: in vivo
[3] = Drug level in Sprague-Dawley rat plasma at 100 mg/kg, po after 2 hrs; type: ADME, organism-based; design: dose 100 mg/kg, route oral
Outline: (§1)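 Rats given a single 3 mg/kg ip or 100 mg/kg oral dose; plasma and brain concentrations measured over time to assess brain/plasma ratio.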

[4] = Ratio of drug level in brain to plasma in Sprague-Dawley rat at 100 mg/kg, po after 4 hrs; type: ADME, organism-based; design: dose 100 mg/kg, route oral; details: read-out: BPR
Outline: (§2)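 Rats given a single dose, 3 mg/kg ip or 100 mg/kg oral; drug concentrations measured in plasma and brain at timed points after dosing; brain/plasma concentration ratio calculated.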

[5] = Ratio of drug level in brain to plasma in Sprague-Dawley rat at 3 mg/kg, ip after 0.5 hr; type: ADME, organism-based; design: dose 3 mg/kg, route intraperitoneal; details: read-out: BPR; outline: as §2
[6] = target: 5-hydroxytryptamine receptor 5A (Homo sapiens) (UniProt P47898); experiment: Inhibition of human 5HT5 receptor expressed in CHO cells at 100 nM; type: cell-based
[7] = Half life in dog at 1 mg/kg, iv; type: ADME, organism-based, Canis lupus familiaris; design: dose 1 mg/kg, route intravenous; details: in vivo
[8] = Drug level in Sprague-Dawley rat plasma at 3 mg/kg, ip after 1 hr; type: ADME, organism-based; design: dose 3 mg/kg, route intraperitoneal; outline: as §1
[9] = AUC in rat at 1 mg/kg, iv; type: ADME, organism-based; design: dose 1 mg/kg, route intravenous; details: plasma
[10] = Ratio of drug level in brain to plasma in Sprague-Dawley rat at 100 mg/kg, po after 2 hrs; type: ADME, organism-based; design: dose 100 mg/kg, route oral; details: read-out: BPR; outline: as §2
[11] = Clearance in dog at 1 mg/kg, iv; type: ADME, organism-based, Canis lupus familiaris; design: dose 1 mg/kg, route intravenous; details: in vivo
[12] = Drug level in Sprague-Dawley rat brain at 100 mg/kg, po after 2 hrs; type: ADME, organism-based; design: dose 100 mg/kg, route oral; details: read-out: Drug uptake; outline: as §1
[13] = Drug level in Sprague-Dawley rat brain at 3 mg/kg, ip after 2 hrs; type: ADME, organism-based; design: dose 3 mg/kg, route intraperitoneal; details: read-out: Drug uptake; outline: as §1
[14] = Drug level in Sprague-Dawley rat plasma at 100 mg/kg, po after 0.5 hr; type: ADME, organism-based; design: dose 100 mg/kg, route oral; outline: as §1
[15] = target: T1, 5-hydroxytryptamine receptor 1F (Homo sapiens) (UniProt P30939); experiment: Displacement of [3H]5-HT from human 5HT1F receptor expressed in CHO cells at 1 uM; type: cell-based
T1 sequence (whole entry): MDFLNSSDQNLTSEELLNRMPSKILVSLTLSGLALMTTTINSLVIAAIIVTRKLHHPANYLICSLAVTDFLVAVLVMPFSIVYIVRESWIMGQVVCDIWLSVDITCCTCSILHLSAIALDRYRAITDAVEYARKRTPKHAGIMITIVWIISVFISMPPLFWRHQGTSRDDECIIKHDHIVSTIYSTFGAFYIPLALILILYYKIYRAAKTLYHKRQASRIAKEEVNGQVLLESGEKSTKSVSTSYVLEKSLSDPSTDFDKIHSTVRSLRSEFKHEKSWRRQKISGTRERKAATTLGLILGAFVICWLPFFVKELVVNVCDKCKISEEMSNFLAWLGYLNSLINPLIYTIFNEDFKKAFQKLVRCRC

[16] = Drug level in Sprague-Dawley rat plasma at 3 mg/kg, ip after 0.25 hr; type: ADME, organism-based; design: dose 3 mg/kg, route intraperitoneal; outline: as §1
[17] = AUC in dog at 5 mg/kg, po; type: ADME, organism-based, Canis lupus familiaris; design: dose 5 mg/kg, route oral; details: plasma
[18] = Oral bioavailability in dog at 5 mg/kg; type: ADME, organism-based, Canis lupus familiaris; details: in vivo
[19] = Tmax in rat at 10 mg/kg, po; type: ADME, organism-based; design: dose 10 mg/kg, route oral; details: in vivo
[20] = Drug level in Sprague-Dawley rat brain at 100 mg/kg, po after 0.25 hr; type: ADME, organism-based; design: dose 100 mg/kg, route oral; details: read-out: Drug uptake; outline: as §1
[21] = Drug level in Sprague-Dawley rat brain at 100 mg/kg, po after 0.5 hr; type: ADME, organism-based; design: dose 100 mg/kg, route oral; details: read-out: Drug uptake; outline: as §1
[22] = Metabolic stability in monkey liver microsomes; type: ADME, Macaca mulatta, Microsome; details: rhesus monkey
[23] = Ratio of drug level in brain to plasma in Sprague-Dawley rat at 100 mg/kg, po after 0.5 hr; type: ADME, organism-based; design: dose 100 mg/kg, route oral; details: read-out: BPR; outline: as §2
[24] = target: T2, 5-hydroxytryptamine receptor 3A (Homo sapiens) (UniProt P46098); experiment: Inhibition of human 5HT3 receptor expressed in CHO cells at 100 nM; type: cell-based
T2 sequence (whole entry): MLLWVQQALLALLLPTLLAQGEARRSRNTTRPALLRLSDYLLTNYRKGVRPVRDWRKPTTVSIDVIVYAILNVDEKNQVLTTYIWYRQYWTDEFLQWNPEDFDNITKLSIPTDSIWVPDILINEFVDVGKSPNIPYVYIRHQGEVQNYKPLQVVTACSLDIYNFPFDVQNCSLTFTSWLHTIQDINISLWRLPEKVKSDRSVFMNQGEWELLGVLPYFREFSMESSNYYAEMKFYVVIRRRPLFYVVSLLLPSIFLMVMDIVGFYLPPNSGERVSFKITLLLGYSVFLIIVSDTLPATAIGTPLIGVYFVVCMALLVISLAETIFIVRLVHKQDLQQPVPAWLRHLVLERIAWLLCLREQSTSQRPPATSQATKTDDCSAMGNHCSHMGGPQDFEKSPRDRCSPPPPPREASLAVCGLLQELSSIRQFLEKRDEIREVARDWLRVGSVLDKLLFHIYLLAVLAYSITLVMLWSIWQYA

[25] = Aqueous solubility at pH 8; type: physicochemical
[26] = Ratio of drug level in brain to plasma in Sprague-Dawley rat at 100 mg/kg, po after 0.25 hr; type: ADME, organism-based; design: dose 100 mg/kg, route oral; details: read-out: BPR; outline: as §2
[27] = Drug level in Sprague-Dawley rat plasma at 100 mg/kg, po after 0.25 hr; type: ADME, organism-based; design: dose 100 mg/kg, route oral; outline: as §1
[28] = Metabolic stability in rat liver microsomes; type: ADME, Microsome
[29] = Aqueous solubility at pH 3 to […]; type: physicochemical
[30] = Drug level in Sprague-Dawley rat brain at 3 mg/kg, ip after 0.25 hr; type: ADME, organism-based; design: dose 3 mg/kg, route intraperitoneal; details: read-out: Drug uptake; outline: as §1
[31] = Drug level in Sprague-Dawley rat brain at 3 mg/kg, ip after 0.5 hr; type: ADME, organism-based; design: dose 3 mg/kg, route intraperitoneal; details: read-out: Drug uptake; outline: as §1
[32] = Drug level in Sprague-Dawley rat plasma at 100 mg/kg, po after 1 hr; type: ADME, organism-based; design: dose 100 mg/kg, route oral; outline: as §1
[33] = Ratio of drug level in brain to plasma in Sprague-Dawley rat at 3 mg/kg, ip after 1 hr; type: ADME, organism-based; design: dose 3 mg/kg, route intraperitoneal; details: read-out: BPR; outline: as §2
[34] = target: Beta-2 adrenergic receptor (Homo sapiens) (UniProt P07550); experiment: Displacement of radio ligand from beta-2 adrenergic receptor at 100 nM
[35] = Drug level in Sprague-Dawley rat brain at 100 mg/kg, po after 1 hr; type: ADME, organism-based; design: dose 100 mg/kg, route oral; details: read-out: Drug uptake; outline: as §1
[36] = Metabolic stability in dog liver microsomes; type: ADME, Canis lupus familiaris, Microsome

Beta-2 adrenergic receptor (Homo sapiens), sequence (P07550 whole entry, looked up): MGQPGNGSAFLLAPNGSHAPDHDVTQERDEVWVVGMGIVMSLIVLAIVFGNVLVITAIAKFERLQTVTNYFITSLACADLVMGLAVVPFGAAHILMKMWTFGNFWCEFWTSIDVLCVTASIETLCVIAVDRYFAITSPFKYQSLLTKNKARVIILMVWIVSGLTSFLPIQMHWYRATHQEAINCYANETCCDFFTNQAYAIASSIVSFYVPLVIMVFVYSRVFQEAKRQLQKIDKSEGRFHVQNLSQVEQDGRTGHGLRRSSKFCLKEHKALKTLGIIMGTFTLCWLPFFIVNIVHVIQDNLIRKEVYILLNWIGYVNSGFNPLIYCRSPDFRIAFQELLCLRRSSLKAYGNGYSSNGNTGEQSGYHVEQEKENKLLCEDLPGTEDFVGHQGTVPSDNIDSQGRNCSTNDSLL
5-hydroxytryptamine receptor 5A (Homo sapiens), sequence (P47898 whole entry): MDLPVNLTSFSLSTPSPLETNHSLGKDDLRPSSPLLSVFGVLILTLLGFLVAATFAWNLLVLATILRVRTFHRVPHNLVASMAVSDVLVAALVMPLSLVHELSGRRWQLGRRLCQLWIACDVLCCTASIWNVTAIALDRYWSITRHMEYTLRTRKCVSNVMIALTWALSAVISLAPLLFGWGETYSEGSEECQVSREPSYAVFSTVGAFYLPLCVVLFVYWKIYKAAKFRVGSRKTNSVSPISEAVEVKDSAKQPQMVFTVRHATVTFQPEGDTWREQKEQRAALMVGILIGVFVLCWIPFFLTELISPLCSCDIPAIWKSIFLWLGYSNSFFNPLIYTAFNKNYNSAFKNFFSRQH
5-hydroxytryptamine receptor 2B, sequence (P41595 whole entry): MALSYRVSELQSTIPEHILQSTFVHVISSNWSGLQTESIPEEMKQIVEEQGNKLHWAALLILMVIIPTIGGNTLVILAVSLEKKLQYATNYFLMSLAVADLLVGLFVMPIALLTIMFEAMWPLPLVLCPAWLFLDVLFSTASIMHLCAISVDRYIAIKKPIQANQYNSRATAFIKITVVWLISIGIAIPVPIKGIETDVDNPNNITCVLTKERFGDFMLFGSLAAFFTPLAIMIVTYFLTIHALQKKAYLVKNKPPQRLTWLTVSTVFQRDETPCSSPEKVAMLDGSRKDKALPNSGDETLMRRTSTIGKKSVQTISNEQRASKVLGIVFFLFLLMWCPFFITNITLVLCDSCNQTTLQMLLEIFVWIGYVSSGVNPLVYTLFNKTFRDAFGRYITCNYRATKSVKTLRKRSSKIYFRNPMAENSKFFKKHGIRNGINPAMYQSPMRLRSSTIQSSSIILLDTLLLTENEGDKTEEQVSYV

## NCCc1cn(S(=O)(=O)c2c(Cl)nc3sccn23)c2ccccc12
[1]
  Ki: 458 nM
[2]
  half-life: 3.1 h
[3]
  concentration at 2 h: 239 ng/mL
[4]
  Kp at 4 h: 0.26
[5]
  Kp at 0.5 h: 0.17
[6]
  inhibition: < 50%
[7]
  half-life: 2.9 h
[8]
  concentration at 1 h: 21 ng/mL
[9]
  AUC: 140 ng·h/mL
[10]
  Kp at 2 h: 0.25
[11]
  clearance: 30 mL/min/kg
[12]
  concentration at 2 h: 59.6 ng/mL
[13]
  concentration at 2 h: 1.1 ng/mL
[14]
  concentration at 0.5 h: 356 ng/mL
[15]
  Activity: 40%
[16]
  concentration at 0.25 h: 91.3 ng/mL
[17]
  AUC: 1430 ng·h/mL
[18]
  bioavailability: 55%
[19]
  Tmax: 1.7 h
[20]
  concentration at 0.25 h: 12.5 ng/mL
[21]
  concentration at 0.5 h: 194 ng/mL
[22]
  half-life: 6.4 min
[23]
  Kp at 0.5 h: 0.55
[24]
  inhibition: < 50%
[25]
  solubility: 240 µg/mL (≈ 630 µM)
[26]
  Kp at 0.25 h: 0.1
[27]
  concentration at 0.25 h: 120 ng/mL
[28]
  half-life: 8 min
[29]
  solubility: > 10000 µg/mL
[30]
  concentration at 0.25 h: 8.4 ng/mL
[31]
  concentration at 0.5 h: 11.5 ng/mL
[32]
  concentration at 1 h: 312 ng/mL
[33]
  Kp at 1 h: 0.68
[34]
  Activity: < 50%
[35]
  concentration at 1 h: 45.1 ng/mL
[36]
  half-life: 0.433 h
